Our source for the IC50 values is BindingDB's records for doi:10.1021/jm9009229 (University of California, 2010).

In this assay the target is Cruzipain (Trypanosoma cruzi, UniProt P25779). The assay can be described thus: Inhibition of Trypanosoma cruzi cruzain preincubated for 5 mins before substrate addition in presence of 0.01% Triton X-100. The procedure, abridged:
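Cruzain IC50s were measured from dose-response curves with Triton X-100 in the assay buffer at either 0.01% or 0.001%. At 0.001% Triton, some runs included pre-incubation with BSA.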

pIC50: −log10 of the molar value.

Cruzipain, sequence (P25779 whole entry): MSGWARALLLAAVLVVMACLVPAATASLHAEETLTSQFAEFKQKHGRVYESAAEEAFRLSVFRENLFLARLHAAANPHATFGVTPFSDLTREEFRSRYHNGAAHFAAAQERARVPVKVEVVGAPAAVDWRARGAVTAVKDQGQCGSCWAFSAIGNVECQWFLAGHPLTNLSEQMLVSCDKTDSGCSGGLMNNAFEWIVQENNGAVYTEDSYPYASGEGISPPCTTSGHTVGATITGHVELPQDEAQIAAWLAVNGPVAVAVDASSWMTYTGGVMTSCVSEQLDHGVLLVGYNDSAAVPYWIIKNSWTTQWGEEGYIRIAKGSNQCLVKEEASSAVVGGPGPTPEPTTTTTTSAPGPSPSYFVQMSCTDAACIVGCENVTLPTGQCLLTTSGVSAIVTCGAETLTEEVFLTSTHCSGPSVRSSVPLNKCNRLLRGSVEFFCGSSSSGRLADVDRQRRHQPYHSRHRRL

Consider `Cc1ccc(-c2cc(NC(=O)c3nnc(-c4ccccc4N)o3)[nH]n2)cc1` [5-(2-Amino-phenyl)-[1,3,4]oxadiazole-2-carboxylic acid(5-p-tolyl-2H-pyrazol-3-yl)-amide], for which the negative-log IC50 (pIC50) was below 4.00. The result for `Nc1ccccc1-c1nnc(C(=O)Nc2ccc3oc4c(c3c2)CCCC4)o1` [5-(2-Amino-phenyl)-[1,3,4]oxadiazole-2-carboxylic acid(6,7,8,9-tetrahydrodibenzofuran-2-yl)-amide] reads below 4.00; that for `Nc1ccccc1-c1nnc(C(=O)Nc2cccc(N3CCCC3)c2)o1` [5-(2-Amino-phenyl)-[1,3,4]oxadiazole-2-carboxylic acid(3-pyrrolidin-1-yl-phenyl)-amide], below 4.00; that for `Nc1ccccc1-c1nnc(C(=O)Nc2cc(-c3ccccc3)n[nH]2)o1` [5-(2-Amino-phenyl)-[1,3,4]oxadiazole-2-carboxylic acid(5-phenyl-2H-pyrazol-3-yl)-amide], below 4.00.

On to `CC(C)(C)c1cc(NC(=O)c2nnc(-c3ccccc3N)o2)[nH]n1` [5-(2-Amino-phenyl)-[1,3,4]oxadiazole-2-carboxylic acid(5-tert-butyl-2H-pyrazol-3-yl)-amide], for which the pIC50 was below 4.30. The result for `Cc1cc(NC(=O)c2nnc(-c3ccccc3N)o2)[nH]n1` [5-(2-Amino-phenyl)-[1,3,4]oxadiazole-2-carboxylic acid(5-methyl-2H-pyrazol-3-yl)-amide] reads below 4.00. The result for `COc1ccc(-c2cc(NC(=O)c3nnc(-c4ccccc4N)o3)[nH]n2)cc1` [5-(2-Amino-phenyl)-[1,3,4]oxadiazole-2-carboxylic acid[5-(4-methoxy-phenyl)-1Hpyrazol-3-yl]-amide] reads below 4.00.
